According to ChEMBL document CHEMBL3621046, “Discovery of a potent enoyl-acyl carrier protein reductase (FabI) inhibitor suitable for antistaphylococcal agent” (Bioorg Med Chem Lett, 2015):
≈ marks a conversion by molar mass, not a printed value.

How the values were obtained:
[1] = target: T1, Enoyl-[acyl-carrier-protein] reductase [NADPH] FabI (Staphylococcus aureus, UniProt Q6GI75); assay: Inhibition of Staphylococcus aureus FabI assessed as reduction in inhibition of reduction of trans-2-octenoyl N-acetylcysteamine substrate by spectrophotometry
T1 sequence (Q6GI75 whole entry): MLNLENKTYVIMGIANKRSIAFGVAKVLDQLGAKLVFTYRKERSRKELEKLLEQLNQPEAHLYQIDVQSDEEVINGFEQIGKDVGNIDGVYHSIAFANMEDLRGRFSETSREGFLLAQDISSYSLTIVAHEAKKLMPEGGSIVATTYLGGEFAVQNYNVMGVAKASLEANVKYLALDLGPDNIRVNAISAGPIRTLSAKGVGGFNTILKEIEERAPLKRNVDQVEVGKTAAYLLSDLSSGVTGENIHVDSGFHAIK

Staphylococcus aureus [2] = assay: Antibacterial activity against Staphylococcus aureus incubated for 18 hrs by agar dilution method; type: functional
Staphylococcus aureus [3] = assay: Antibacterial activity against methicillin-resistant Staphylococcus aureus incubated for 18 hrs by agar dilution method; type: functional
Outline: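 Agar dilution. Strains were grown 18 h at 37 °C with shaking in Fleisch extract broth (beef extract 1%, peptone 1%, NaCl 0.3%, Na₂HPO₄ 0.2%, pH 7.4–7.5), then diluted 100-fold. Plates incubated 37 °C, 18 h. MIC is the lowest concentration preventing growth.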

Compound | IC50 [1] | MIC (Staphylococcus aureus [2]) | MIC (Staphylococcus aureus [3])
Cc1ccc(Oc2coc(/C=C/c3ccoc3)cc2=O)c(C)c1 | 2290 nM | > 20 µg/mL | 
O=c1cc(COc2ccccc2)n(C2CC2)cc1Oc1cccc(Cl)c1Cl | 1500 nM | 3.12 µg/mL (≈ 7.77 µM) | 6.25 µg/mL (≈ 15.5 µM)
O=c1cc(COc2ccccc2)[nH]cc1Oc1c(Cl)cccc1Cl | 4980 nM | 3.12 µg/mL (≈ 8.63 µM) | 3.12 µg/mL (≈ 8.63 µM)
Cn1cc(Oc2c(Cl)cccc2Cl)c(=O)cc1COc1ccccc1 | 720 nM | 0.195 µg/mL (≈ 0.518 µM) | 0.195 µg/mL (≈ 0.518 µM)
O=c1cc(COc2ccccc2)n(C2CC2)cc1Oc1c(Cl)cccc1Cl | 6430 nM | 3.12 µg/mL (≈ 7.77 µM) | 3.12 µg/mL (≈ 7.77 µM)
O=c1cc(COc2ccccc2)[nH]cc1Oc1cccc([N+](=O)[O-])c1Cl | 11700 nM | > 20 µg/mL | 
Cn1cc(Oc2cccc([N+](=O)[O-])c2Cl)c(=O)cc1COc1ccccc1 | 660 nM | 0.781 µg/mL (≈ 2.02 µM) | 3.12 µg/mL (≈ 8.08 µM)
O=c1cc(COc2ccccc2)n(C2CC2)cc1Oc1cccc([N+](=O)[O-])c1Cl | 17600 nM | > 20 µg/mL | 
COCc1cc(=O)c(Oc2ccc(Cl)cc2)co1 | 5200 nM | 6.25 µg/mL (≈ 23.4 µM) | 
O=c1cc(COc2ccccc2)occ1Oc1ccc(Cl)cc1Cl | 680 nM | 3.12 µg/mL (≈ 8.6 µM) | 6.25 µg/mL (≈ 17.2 µM)
Cc1cc(Cl)ccc1Oc1coc(COc2ccccc2)cc1=O | 450 nM | 1.56 µg/mL (≈ 4.56 µM) | 6.25 µg/mL (≈ 18.2 µM)
Cc1ccc(Oc2coc(COc3ccccc3)cc2=O)c(C)c1 | 380 nM | 1.56 µg/mL (≈ 4.85 µM) | 1.56 µg/mL (≈ 4.85 µM)
O=c1cc(COc2ccccc2)occ1Oc1cccc(Cl)c1Cl | 1250 nM | 6.25 µg/mL (≈ 17.2 µM) | 12.5 µg/mL (≈ 34.4 µM)
O=c1cc(COc2ccccc2)occ1Oc1c(Cl)cccc1Cl | 1420 nM | 6.25 µg/mL (≈ 17.2 µM) | 12.5 µg/mL (≈ 34.4 µM)
Cc1c(Oc2coc(COc3ccccc3)cc2=O)cccc1[N+](=O)[O-] | 3520 nM | 12.5 µg/mL (≈ 35.4 µM) | 12.5 µg/mL (≈ 35.4 µM)
Cc1cc(Cl)ccc1Oc1coc(/C=C/c2ccccc2)cc1=O | 4880 nM | > 20 µg/mL | 
Cc1cc(Cl)ccc1Oc1coc(/C=C/c2ccoc2)cc1=O | 2450 nM | > 20 µg/mL | 
Cc1cc(Cl)ccc1Oc1coc(/C=C/c2ccco2)cc1=O | 3890 nM | > 20 µg/mL | 
Cc1cc(Cl)ccc1Oc1coc(/C=C/c2cccnc2)cc1=O | 2940 nM | > 20 µg/mL | 
Cc1cc(Cl)ccc1Oc1coc(/C=C/c2ccsc2)cc1=O | 3120 nM | > 20 µg/mL | 
Cc1cc(Cl)ccc1Oc1coc(/C=C/c2cccs2)cc1=O | 4570 nM | > 20 µg/mL | 
Cc1cc(Cl)ccc1Oc1coc(/C=C/c2ccc[nH]2)cc1=O | 5820 nM | > 20 µg/mL | 
CCC/C=C/c1cc(=O)c(Oc2ccc(Cl)cc2C)co1 | 6440 nM | > 20 µg/mL | 
Cc1cc(Cl)ccc1Oc1coc(/C=C/C(C)C)cc1=O | 5780 nM | > 20 µg/mL | 
O=c1cc(/C=C/c2ccccc2)occ1Oc1ccc(Cl)cc1Cl | 4530 nM | > 20 µg/mL | 
O=c1cc(/C=C/c2ccoc2)occ1Oc1ccc(Cl)cc1Cl | 1890 nM | > 20 µg/mL | 
O=c1cc(/C=C/c2cccnc2)occ1Oc1ccc(Cl)cc1Cl | 2040 nM | > 20 µg/mL | 

Compound | IC50 [1] | MIC (Staphylococcus aureus [2]) | MIC (Staphylococcus aureus [3])
Cc1ccc(Oc2coc(/C=C/c3ccccc3)cc2=O)c(C)c1 | 5330 nM | > 20 µg/mL | 
Cc1ccc(Oc2coc(/C=C/c3cccnc3)cc2=O)c(C)c1 | 3480 nM | > 20 µg/mL | 
O=c1cc(/C=C/c2ccccc2)occ1Oc1cccc(Cl)c1Cl | 6730 nM | > 20 µg/mL | 
O=c1cc(/C=C/c2ccoc2)occ1Oc1cccc(Cl)c1Cl | 5680 nM | > 20 µg/mL | 
O=c1cc(/C=C/c2cccnc2)occ1Oc1cccc(Cl)c1Cl | 3440 nM | > 20 µg/mL | 
O=c1cc(/C=C/c2ccccc2)occ1Oc1c(Cl)cccc1Cl | 4790 nM | > 20 µg/mL | 
O=c1cc(/C=C/c2ccoc2)occ1Oc1c(Cl)cccc1Cl | 4120 nM | > 20 µg/mL | 
O=c1cc(/C=C/c2cccnc2)occ1Oc1c(Cl)cccc1Cl | 3740 nM | > 20 µg/mL | 
O=c1cc(COc2ccccc2)[nH]cc1Oc1ccc(Cl)cc1Cl | 1820 nM | 0.781 µg/mL (≈ 2.16 µM) | 1.56 µg/mL (≈ 4.32 µM)
Cn1cc(Oc2ccc(Cl)cc2Cl)c(=O)cc1COc1ccccc1 | 120 nM | 0.195 µg/mL (≈ 0.518 µM) | 0.195 µg/mL (≈ 0.518 µM)
O=c1cc(COc2ccccc2)n(C2CC2)cc1Oc1ccc(Cl)cc1Cl | 480 nM | 1.56 µg/mL (≈ 3.89 µM) | 1.56 µg/mL (≈ 3.89 µM)
CCCCn1cc(Oc2ccc(Cl)cc2Cl)c(=O)cc1COc1ccccc1 | 1250 nM | 6.25 µg/mL (≈ 14.9 µM) | 6.25 µg/mL (≈ 14.9 µM)
O=c1cc(COc2ccccc2)n(Cc2ccccc2)cc1Oc1ccc(Cl)cc1Cl | 1420 nM | 6.25 µg/mL (≈ 13.8 µM) | 12.5 µg/mL (≈ 27.6 µM)
Cc1cc(Cl)ccc1Oc1c[nH]c(COc2ccccc2)cc1=O | 400 nM | 1.56 µg/mL (≈ 4.57 µM) | 1.56 µg/mL (≈ 4.57 µM)
Cc1cc(Cl)ccc1Oc1cn(C)c(COc2ccccc2)cc1=O | 110 nM | 0.098 µg/mL (≈ 0.275 µM) | 0.098 µg/mL (≈ 0.275 µM)
Cc1cc(Cl)ccc1Oc1cn(C2CC2)c(COc2ccccc2)cc1=O | 470 nM | 0.391 µg/mL (≈ 1.02 µM) | 0.781 µg/mL (≈ 2.05 µM)
CCCCn1cc(Oc2ccc(Cl)cc2C)c(=O)cc1COc1ccccc1 | 630 nM | 3.12 µg/mL (≈ 7.85 µM) | 3.12 µg/mL (≈ 7.85 µM)
Cc1cc(Cl)ccc1Oc1cn(Cc2ccccc2)c(COc2ccccc2)cc1=O | 650 nM | 3.12 µg/mL (≈ 7.24 µM) | 6.25 µg/mL (≈ 14.5 µM)
Cc1ccc(Oc2c[nH]c(COc3ccccc3)cc2=O)c(C)c1 | 1140 nM | 0.781 µg/mL (≈ 2.43 µM) | 1.56 µg/mL (≈ 4.86 µM)
Cc1ccc(Oc2cn(C3CC3)c(COc3ccccc3)cc2=O)c(C)c1 | 3170 nM | 0.391 µg/mL (≈ 1.08 µM) | 1.56 µg/mL (≈ 4.32 µM)
CCCCn1cc(Oc2ccc(C)cc2C)c(=O)cc1COc1ccccc1 | 1000 nM | 0.781 µg/mL (≈ 2.07 µM) | 1.56 µg/mL (≈ 4.14 µM)
Cc1ccc(Oc2cn(Cc3ccccc3)c(COc3ccccc3)cc2=O)c(C)c1 | 2690 nM | 1.56 µg/mL (≈ 3.8 µM) | 3.12 µg/mL (≈ 7.59 µM)
O=c1cc(COc2ccccc2)[nH]cc1Oc1cccc(Cl)c1Cl | 840 nM | 1.56 µg/mL (≈ 4.32 µM) | 1.56 µg/mL (≈ 4.32 µM)
Cn1cc(Oc2cccc(Cl)c2Cl)c(=O)cc1COc1ccccc1 | 220 nM | 0.195 µg/mL (≈ 0.518 µM) | 0.195 µg/mL (≈ 0.518 µM)
CC(=O)NC[C@H]1CN(c2ccc(N3CCOCC3)c(F)c2)C(=O)O1 [LINEZOLID] |  |  | 0.781 µg/mL (≈ 2.32 µM)
Oc1cc(Cl)ccc1Oc1ccc(Cl)cc1Cl [TRICLOSAN] |  | 0.391 µg/mL (≈ 1.35 µM) | 
